How the values were obtained:
[1] = melting temperature; fluorescence melt of hairpins on a sequencing array, two-state fit, raised by 9.35 °C to match UV melts; details: sodium 0.088 M
Procedure, shortened: (§1)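 To match UV melts, fitted temperatures were raised by 9.35 °C. These fits were bootstrapped two-state models that gave melting temperature and folding enthalpy, combined by inverse variance over four replicates. The input was normalised Cy3 fluorescence of library hairpins with annealed Cy3 and quencher oligos on a sequenced MiSeq flow cell, imaged in 50 mM Na-HEPES pH 8.0, 25 mM NaCl in 2.5 °C steps up to 60 °C.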

[2] = folding enthalpy; higher = less favourable; fluorescence melt of hairpins on a sequencing array, two-state fit; details: sodium 0.088 M
Procedure, shortened: as §1

Sequence	Tm [1] [°C]	folding enthalpy [2] [kcal/mol]
GCCAACGAAAGTTTGGGC ((((((....)))..)))	46	-26.9
GCCAAGCGAAAGCATGGC ((((.((....)).))))	67	-34.9
GCCAAGCGAAAGCCAGGC (((..((....))..)))	54.5	-22.2
GCCAAGCGAAAGCTAGGC (((.(((....))).)))	60.4	-40.1
GCCAAGGAAACTTGGC ((((((....))))))	62.9	-38.2
GCCAATCGAAAGATAGGC (((.(((....))).)))	52.1	-35.6
GCCACAGGAAACCGTGGC (((((.(....).)))))	55.4	-43
GCCACAGGAAACTATGGC ((((.((....)).))))	39.3	-31.8
GCCACAGGAAACTGCGGC (((.(((....))).)))	52	-56.4
GCCACCACGAAAGTGGGC (((..(((....))))))	46	-9.17
GCCACCCCGAAAGGGGGC (((..(((....))))))	55.8	-11.4
GCCACCGAAAGGTAGGGC ((((((....)))..)))	52.7	-27.6
GCCACCGAAAGGTCTGGC ((((((....)))..)))	47.4	-19.4
GCCACCGAAAGGTGAGGC ((((((....)))..)))	54.9	-14.1
GCCACCGGAAACGGCGAC (.(.(((....))).).)	34.7	-14.2
GCCACCGGAAACGGTGAC (.(((((....))))).)	48.8	-14
GCCACGCGAAAGCACGGC (((..((....))..)))	61.9	-35.9
GCCACGCGAAAGCCTGGC ((((.((....)).))))	59.6	-30.4
GCCACGCGAAAGCGTCGC ((.((((....)))).))	60.2	-16.1
GCCACGCGAAAGCTAGGC (((..((....))..)))	52.1	-21.9
GCCACGGGAAACCGTAGC ((.((((....)))).))	46.6	-23.2
GCCACTGGAAACAACGGC (((..((....))..)))	27.6	-17.3
GCCACTGGAAACAATGGC ((((.((....)).))))	42.2	-26.7

Sequence	Tm [1] [°C]	folding enthalpy [2] [kcal/mol]
GCCACTGGAAACAGTAGC ((.((((....)))).))	40.5	-27.7
GCCACTGGAAACAGTGAC (.(((((....))))).)	46.3	-18.9
GCCACTTCGAAAGAAGGC (((..(((....))))))	35.5	-13
GCCAGAGAAATCTGGC ((((((....))))))	64.3	-31.8
GCCAGCACGAAAGTGGGC (((..(((....))))))	50.9	-26.9
GCCAGCGAAAGCTACGGC ((((((....)))..)))	49.8	-19.9
GCCAGCGAAAGCTTAGGC ((((((....)))..)))	52	-27.3
GCCAGCGAAAGCTTGGC ((((((....))).)))	63.9	-27.4
GCCAGCGAAAGCTTGGGC ((((((....)))..)))	52.5	-26.7
GCCAGCGCGAAAGCGGGC (((..(((....))))))	61.2	-16.1
GCCAGCGGAAACGCCAGC ((..(((....)))..))	39	-13.7
GCCAGCGGAAACGCTAGC ((.((((....)))).))	49	-20.5
GCCAGCGGAAACGCTGAC (.(((((....))))).)	51.5	-13.7
GCCAGGCGAAAGCACGGC (((..((....))..)))	60.6	-18.3
GCCAGGCGAAAGCATTGC ((.(.((....)).).))	35.7	-13.1
GCCAGGGGAAACCCTGAC (.(((((....))))).)	47.6	-15.4
GCCAGGGGAAACTCTGGC (((((.(....).)))))	56.1	-40.9
GCCAGGTCGAAAGACGGC (((..(((....))))))	53.4	-34.7
GCCAGTCGAAAGACAGGC (((.(((....))).)))	62.8	-29.6
GCCAGTGCGAAAGCAGGC (((..(((....))))))	53.7	-15.7
GCCAGTGGAAACACTGAC (.(((((....))))).)	46.1	-15.8
GCCATACGAAAGTACGGC (((.(((....))).)))	51.5	-37
GCCATAGGAAACTGTGGC ((((.((....)).))))	52.2	-39.1

Sequence	Tm [1] [°C]	folding enthalpy [2] [kcal/mol]
GCCATATCGAAAGATGGC (((..(((....))))))	48.2	-34.6
GCCATCCGAAAGGAAGGC (((.(((....))).)))	57.9	-31.3
GCCATCGAAAGATCCGGC ((((((....)))..)))	33.2	-19.6
GCCATCGAAAGATTCGGC ((((((....)))..)))	36.9	-21
GCCATCGAAAGATTGGGC ((((((....)))..)))	44.1	-26.8
GCCATCTCGAAAGAGGGC (((..(((....))))))	48.9	-35.2
GCCATGCGAAAGCAACGC ((..(((....)))..))	29	-8.26
GCCATGCGAAAGCACGGC (((.(((....))).)))	56.9	-49.1
GCCATGCGAAAGCGAGGC (((..((....))..)))	60	-21.6
GCCATGCGAAAGCTCGGC (((..((....))..)))	52.5	-23.6
GCCATGCGAAAGCTGGGC (((..((....))..)))	62.6	-26.4
GCCATGCGAAAGCTTTGC ((.(.((....)).).))	36.1	-11.7
GCCATGGGAAACCACGGC (((.(((....))).)))	47.7	-36.5
GCCATGGGAAACTATGGC (((((.(....).)))))	52.5	-37.4
GCCATTACGAAAGTAGGC (((..(((....))))))	42.2	-25.6
GCCATTGGAAACAATGAC (.(((((....))))).)	38.8	-19.1
GCCCAACGAAAGTTAGGC (((.(((....))).)))	48.7	-34.3
GCCCACCCGAAAGGGGGC (((..(((....))))))	58.4	-17.6
GCCCACGAAAGTGAGGC ((((((....))).)))	64	-31.1
GCCCACGAAAGTGAGGGC ((((((....)))..)))	59.9	-28.2
GCCCACTCGAAAGAGGGC (((..(((....))))))	50.6	-22.5
GCCCAGCGAAAGCAGTGC ((.(.((....)).).))	34.7	-13.3
GCCCAGCGAAAGCCAGGC (((..((....))..)))	55.2	-20.6

Sequence	Tm [1] [°C]	folding enthalpy [2] [kcal/mol]
GCCCAGCGAAAGCCTGGC (((..((....))..)))	56.1	-13
GCCCAGCGAAAGCTACGC ((..(((....)))..))	30.2	-5.73
GCCCAGCGAAAGCTGAGC ((.((((....)))).))	63.3	-15.2
GCCCAGCGAAAGCTGCGC ((.((((....)))).))	59	-17.1
GCCCAGCGAAAGCTGGC (((.(((....))))))	61	-9.03
GCCCAGGGAAACCTGAGC ((.((((....)))).))	45.5	-19.2
GCCCATCGAAAGATAGGC (((.(((....))).)))	47.2	-30.5
GCCCCACCGAAAGGTGGC (((..(((....))))))	40.7	-4.81
GCCCCAGGAAACCGGGAC (.(((.(....).))).)	31.1	-16.3
GCCCCAGGAAACTGAGGC (((.(((....))).)))	47.5	-33.5
GCCCCCACGAAAGTGGGC (((..(((....))))))	38.6	-5.47
GCCCCCCGAAAGGGTGGC (((.(((....))).)))	64.2	-33.1
GCCCCCGAAAGGGAGGGC ((((((....)))..)))	59.8	-30
GCCCCCGAAAGGGCAGGC ((((((....)))..)))	50.4	-17.9
GCCCCCGAAAGGGGAGGC ((((((....)))..)))	59.9	-13.8
GCCCCCGAAAGGGTGGC ((((((....))).)))	65.9	-21
GCCCCCGGAAACGGAGGC (((.(((....))).)))	54.9	-35
GCCCCGCGAAAGCGACGC ((..(((....)))..))	31.3	-10.6
GCCCCGCGAAAGCGATGC ((..(((....)))..))	34.2	-11.7
GCCCCGCGAAAGCGCGGC (((.(((....))).)))	64.4	-17.4
GCCCCGCGAAAGCGGTGC ((.((((....)))).))	61.5	-15.7

— the array DNA melting data of Ke et al. (doi:10.1101/2024.01.08.574731)
